From ChEMBL document CHEMBL3865810, “4-Aminoquinoline derivatives: Synthesis, in vitro and in vivo antiplasmodial activity against chloroquine-resistant parasites” (Eur J Med Chem, 2016) come the findings set out here.

Data set [1] concerns Plasmodium falciparum. Kind of data set: Antiplasmodial activity against erythrocytic stage of chloroquine/pyrimethamine/cycloguanil resistant-Plasmodium falciparum FCR3 after 48 hrs by [3H]-hypoxanthine incorporation assay. The data set is classed as functional. The settings on record: FCR-3/Gambia. The procedure, abridged:
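FCR3 P. falciparum, resistant to CQ (100 ng/mL) and pyrimethamine (15 nM), was synchronized to rings and grown at 1% parasitemia and 2% haematocrit in group O erythrocytes. Medium was RPMI 1640 with Albumax II, at 37 °C under 2% O2/5.5% CO2. Cells were exposed for 48 h to serial dilutions from 0.05 to 2x10^-6 mg/ml. Read-out was [3H]-hypoxanthine incorporation, in triplicate, two independent assays. IC50 came from dose-response curves.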

Data set [2] can be described thus: Cytotoxicity against human HuH7 cells after 72 hrs by MTT assay. The data set is classed as toxicity, cell-based, Huh-7. The gist of the method: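 Huh-7 human hepatocellular carcinoma cells, 4 × 10^3 per well in DMEM with 10% FBS and 1% penicillin-streptomycin-glutamine. Exposed to eight 2-fold dilutions spanning 100 to 0.78 µg/mL for 72 h. MTT added for 2-4 h, then detergent solubilization for 2 h in the dark at room temperature; absorbance read at 570 nm. CC50 is the mean of at least two experiments run in duplicate.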
(Tetrazolium assays rely on reduction of a dye to a coloured formazan, in cell work by metabolically active cells.)

Data set [3] has as its system Plasmodium berghei. The data set is described as follows: Antiplasmodial activity against erythrocytic stage of chloroquine-resistant Plasmodium berghei ANKA infected in BALB/c mouse assessed as inhibition of parasitemia at 1 mg/kg/day, ip administered 3 hrs post infection for 4 days by Giemsa staining based microscopic assay relative to control. The data set is classed as functional. The gist of the method:
(§1)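 Peters' four-day suppressive test. Male naïve BALB/c mice, 25 ± 5 g, 4-5 weeks old, 5 per group, were infected ip on day 0 with 2x10^7 P. berghei ANKA parasitized erythrocytes. Dosing was ip from 2 mg/ml stocks in 10% DMSO, first given 1-3 h post-infection and repeated on days 1-3. Saline went to controls. On day 4, parasitemia was counted on Giemsa tail smears and activity = 100 − (treated/control mean parasitemia)×100.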

The test system of data set [4] is Plasmodium berghei. The data set is described as follows: Antiplasmodial activity against erythrocytic stage of chloroquine-resistant Plasmodium berghei ANKA infected in BALB/c mouse assessed as inhibition of parasitemia at 0.1 mg/kg/day, ip administered 3 hrs post infection for 4 days by Giemsa staining based microscopic assay relative to control. The data set is classed as functional. The gist of the method:
as §1

The test system of data set [5] is Plasmodium berghei. Kind of data set: Antiplasmodial activity against erythrocytic stage of chloroquine-resistant Plasmodium berghei ANKA infected in BALB/c mouse assessed as inhibition of parasitemia at 10 mg/kg/day, ip administered 3 hrs post infection for 4 days by Giemsa staining based microscopic assay relative to control. The data set is classed as functional. The procedure, abridged:
as §1

Data set [6] deals with Plasmodium berghei. Kind of data set: Antiplasmodial activity against erythrocytic stage of chloroquine-resistant Plasmodium berghei ANKA infected in ip dosed BALB/c mouse assessed as reduction in parasitemia administered 3 hrs post infection for 4 days by Giemsa staining based microscopic assay. The data set is classed as functional. The gist of the method:
as §1

Data set [7] concerns Plasmodium berghei. The data set is described as follows: Antiplasmodial activity against erythrocytic stage of chloroquine-resistant Plasmodium berghei ANKA infected in BALB/c mouse assessed as inhibition of parasitemia at 5 mg/kg/day, ip administered 3 hrs post infection for 4 days by Giemsa staining based microscopic assay relative to control. The data set is classed as functional. The procedure, abridged: as §1

The nature of data set [8]: Toxicity in ip dosed BALB/c mouse assessed as mortality measured up to7 days. The data set is classed as organism-based. As to conditions: in vivo. The procedure, abridged: (§2)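 For the LD50 test, BALB/c mice were given single ip doses of 50, 100, 200, 500, 600, 800 or 1000 mg/kg BW and observed for mortality over 7 days.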
The subject of data set [9] is Mus musculus. The data set is described as follows: Toxicity in BALB/c mouse assessed as mortality at 500 mg/kg, ip measured up to 7 days. The data set is classed as organism-based. As to conditions: in vivo, 168 h. The gist of the method:
as §2

Data set [10] in a line: Therapeutic index, ratio of LD50 for BALB/c mouse to ED50 for erythrocytic stage of chloroquine-resistant Plasmodium berghei ANKA infected in BALB/c mouse. As to conditions: read-out: Ratio LD50/ED50. The procedure, abridged: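 TI = LD50/ED50. LD50 was taken from BALB/c mice dosed ip at 50-1000 mg/kg and observed for 7 days. ED50 came from the P. berghei ANKA four-day suppressive test with ip dosing.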

Data set [11] concerns Plasmodium berghei. The data set is described as follows: Antiplasmodial activity against erythrocytic stage of chloroquine-resistant Plasmodium berghei ANKA infected in BALB/c mouse assessed as mean survival time at 0.1 to 10 mg/kg/day, ip administered 1 to 3 hrs post infection qd measured on day 4 post last dose by giemsa staining-based microscopic analysis. The data set is classed as functional, organism-based. The gist of the method:
(§3)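 BALB/c mice, 5 per group, were infected ip with 2x10^7 P. berghei ANKA parasitized erythrocytes. They were dosed ip at 0.1, 1, 5 or 10 mg/kg/day from 2 mg/ml stocks in 10% DMSO, starting 1-3 h post-infection, once daily on days 0-3. Saline went to controls. Groups were compared by Kaplan-Meier with a log-rank (Mantel-Cox) test.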

Data set [12] deals with Mus musculus. The data set is described as follows: Toxicity in BALB/c mouse infected with erythrocytic stage of chloroquine-resistant Plasmodium berghei ANKA assessed as weight loss at 0.1 to 10 mg/kg/day, ip administered 3 hrs post infection for 4 days. The data set is classed as organism-based. As to conditions: in vivo.
The test system of data set [13] is Mus musculus. The data set is described as follows: Toxicity in BALB/c mouse assessed as mortality at 1000 mg/kg, ip measured up to 7 days. The data set is classed as organism-based. As to conditions: in vivo, 168 h. The gist of the method: as §2
In data set [14] the test system is Plasmodium berghei. The data set is described as follows: Antiplasmodial activity against erythrocytic stage of chloroquine-resistant Plasmodium berghei ANKA infected in ip dosed BALB/c mouse assessed as increase in mouse survival time administered once daily 3 hrs post infection for 4 consecutive days by Giemsa staining based microscopic assay. The data set is classed as functional, organism-based. The gist of the method: as §3

≈ marks a conversion by molar mass, not a printed value. Calls of active or inactive are those of the source. The rule behind the calls is not given here.

As usually defined, the IC50 is the concentration at which inhibition is half-maximal. Lower therefore signals greater potency in that assay. As usually defined, the CC50 is the concentration at which the toxic effect on the cells reaches its halfway point. A lower CC50 goes with harm at low concentration. In general, inhibition in vivo refers to how much of the control response was suppressed. As a reminder, the ED50 is the dose at which the effect has come halfway, by size or by number of responders. The LD50 is the dose at which mortality reaches 50%.

`Clc1ccc(Cl)c(Nc2ccnc3cc(Cl)ccc23)c1` gave an IC50 in [1] of 0.056 µg/mL (≈ 0.173 µM). Besides, the cytotoxic concentration (CC50) at 72 h in data set [2] is greater than 100 µg/mL.
As for `CCN(CC)Cc1cc(Nc2ccnc3cc(Cl)ccc23)ccc1O` [AMODIAQUINE], the inhibition in vivo at 1 mg/kg/day in data set [3] stood at 48.2%. Further, the inhibition in vivo at 0.1 mg/kg/day in data set [4] worked out at 28%. In data set [5], the inhibition in vivo at 10 mg/kg/day was 94.1%. Besides, the ED50 in data set [6] was 1.19 mg/kg. For the same compound, in data set [7], the inhibition in vivo at 5 mg/kg/day amounted to 67.1%.
With `Cc1ccc(Nc2ccnc3cc(Cl)ccc23)c(C)c1`, the IC50 in [1] turned out to be 0.4 µg/mL (≈ 1.41 µM). In data set [2], the CC50 at 72 h was greater than 100 µg/mL.
The matching figures for `Cc1cccc(Nc2ccnc3cc(Cl)ccc23)c1C`: 0.036 µg/mL (≈ 0.127 µM) and greater than 100 µg/mL.
`Fc1ccc(Nc2ccnc3cc(Cl)ccc23)cc1`: the LD50 at 7 days in data set [8] worked out at 800 mg/kg. The Activity entry in data set [9] is “Non-Toxic”; in [12], “Non-Toxic”; in data set [13], “Toxic”; in [14], “Dose-dependent effect”. In addition, in data set [3], the inhibition in vivo at 1 mg/kg/day came out at 32%. The compound further yielded an IC50 in data set [1] of 0.029 µg/mL (≈ 0.106 µM). Also, the selectivity ratio in data set [10] was 388. Moreover, the inhibition in vivo at 0.1 mg/kg/day in [4] was 21.6%. Besides, the result in data set [11] was Active. In addition, the inhibition in vivo at 10 mg/kg/day in [5] came to 79.1%. The 50% cytotoxic concentration (CC50) at 72 h in data set [2] is greater than 100 µg/mL. Also, the 50% effective dose (ED50) in data set [6] was 2.06 mg/kg. In addition, in data set [7], the inhibition in vivo at 5 mg/kg/day amounted to 54.2%.
Compound `Fc1ccc(Nc2ccnc3cc(Cl)ccc23)cc1Cl` showed an IC50 in data set [1] of 1.9 µg/mL (≈ 6.19 µM). Moreover, the cytotoxic concentration (CC50) at 72 h in data set [2] was greater than 100 µg/mL.
The matching figures for `Clc1ccc(Nc2ccnc3cc(Cl)ccc23)c(Cl)c1`: 0.76 µg/mL (≈ 2.35 µM) and greater than 100 µg/mL.
The corresponding values for `Fc1cccc(Nc2ccnc3cc(Cl)ccc23)c1` are 0.098 µg/mL (≈ 0.359 µM) and greater than 100 µg/mL.
Consider `COc1ccc(OC)c(Nc2ccnc3cc(Cl)ccc23)c1`, for which the LD50 at 7 days in data set [8] was determined as 800 mg/kg. The Activity entry in [9] is “Non-Toxic”; in data set [12] it was “Non-Toxic”; in data set [13] it was “Toxic”; in data set [14] it was “Dose-dependent effect”. The inhibition in vivo at 1 mg/kg/day in data set [3] amounted to 21.7%. The compound further showed an IC50 in data set [1] of 0.022 µg/mL (≈ 0.0699 µM). The selectivity ratio in [10] came out at 359. Besides, in data set [4], the inhibition in vivo at 0.1 mg/kg/day is 12%. For the same compound, in data set [11], the result was Active. In data set [5], the inhibition in vivo at 10 mg/kg/day came out at 93.4%. Besides, in data set [2], the CC50 at 72 h was greater than 100 µg/mL. Moreover, in data set [6], the ED50 amounted to 2.23 mg/kg. Also, in data set [7], the inhibition in vivo at 5 mg/kg/day was 58.1%.
Regarding `Fc1ccc(Nc2ccnc3cc(Cl)ccc23)c(F)c1`, the IC50 in [1] was 0.045 µg/mL (≈ 0.155 µM). In data set [2], this compound had a CC50 at 72 h greater than 100 µg/mL.
The matching figures for `COc1cc(Nc2ccnc3cc(Cl)ccc23)cc(OC)c1OC`: 0.64 µg/mL (≈ 1.86 µM) and greater than 100 µg/mL.
The corresponding values for `Cc1ccc(Nc2ccnc3cc(Cl)ccc23)cc1C` are 0.16 µg/mL (≈ 0.566 µM) and greater than 100 µg/mL.
The corresponding values for `Cc1cc(F)ccc1Nc1ccnc2cc(Cl)ccc12` are 0.076 µg/mL (≈ 0.265 µM) and greater than 100 µg/mL.
On to `Clc1ccc2c(Nc3ccccc3Br)ccnc2c1`, for which, in data set [1], the concentration for half-maximal inhibition (IC50) stood at 0.17 µg/mL (≈ 0.51 µM). This compound had a CC50 at 72 h in data set [2] greater than 100 µg/mL.
The matching figures for `Cc1cccc(C)c1Nc1ccnc2cc(Cl)ccc12`: 0.046 µg/mL (≈ 0.163 µM) and greater than 100 µg/mL.
In data set [1], `Fc1ccc(Nc2ccnc3cc(Cl)ccc23)c(Cl)c1` gave an IC50 of 0.065 µg/mL (≈ 0.212 µM). The compound further returned a half-maximal cytotoxic concentration (CC50) at 72 h in data set [2] greater than 100 µg/mL.
The matching figures for `Cc1ccc(C)c(Nc2ccnc3cc(Cl)ccc23)c1`: 0.46 µg/mL (≈ 1.63 µM) and greater than 100 µg/mL.
